Tests used:
Leishmania donovani [1] = experiment: Tested in vitro for anti-leishmanial activity against Leishmania donovani; assay type: functional, organism-based
How it was run: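 In vitro assay using Leishmania donovani promastigotes incubated with increasing chalcone concentrations, with inhibition of parasite proliferation as the read-out.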

[2] = Inhibitory activity against phytohemagglutininin A-induced proliferation of human lymphocytes; assay type: functional
How it was run: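 Human lymphocytes stimulated with phytohemagglutinin A were incubated in vitro with increasing concentrations of each chalcone, and inhibition of their proliferation was measured.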

[3] = Inhibitory activity against phytohemagglutininin A-induced proliferation of human lymphocytes; Not tested due to low solubility; assay type: functional
Leishmania donovani [4] = experiment: Tested in vitro for anti-leishmanial activity against Leishmania. donovani; Not tested due to low solubility; assay type: functional, organism-based

SMILES	IC50 (Leishmania donovani [1]) [µM]	IC50 (Leishmania donovani [4])	IC50 [2] [µM]	IC50 [3]
C=CCOc1ccc(C(=O)/C=C/c2cccc(OC)c2OC)cc1	49		96	
CCCCOc1ccccc1C(=O)/C=C/c1cc(OC)cc(OC)c1	7.2		13	
C=CCOc1ccc(C(=O)/C=C/c2c(OC)cccc2OC)cc1	81		96	
COc1cccc(/C=C/C(=O)c2ccc(O)cc2)c1OC	89		70	
COc1ccc(/C=C/C(=O)c2ccccc2O)c(OC)c1	35		144	
COc1cc(/C=C/C(=O)c2ccc(O)cc2)cc(OC)c1	12		14	
COc1ccc(/C=C/C(=O)c2ccccc2Br)c(OC)c1	14		35	
COc1cc(OC)c(OC)cc1/C=C/C(=O)c1ccc(O)cc1	16		28	
C=CCOc1ccc(C(=O)/C=C/c2cc(OC)c(OC)c(OC)c2)cc1	41		30	
COc1ccc(/C=C/C(=O)c2ccccc2OC)c(OC)c1	16		26	
CCCCOc1cccc(C(=O)/C=C/c2ccc(OC)cc2OC)c1	20		65	
COc1ccc(C(=O)/C=C/c2ccc(F)c(F)c2)c(OC)c1	16		5.3	
COc1cccc(C(=O)/C=C/c2ccc(OC)cc2OC)c1	18		42	
CCCCOc1ccccc1/C=C/C(=O)c1ccc(OC)c(OC)c1OC	26		52	
COc1ccc(C(=O)/C=C/c2cccc(Oc3ccccc3)c2)c(OC)c1OC	8.7		17	
COc1ccc(C(=O)/C=C/c2ccc([N+](C)(C)C)cc2)c(OC)c1OC	21		35	
COc1ccc(/C=C/C(=O)c2cccc([N+](=O)[O-])c2)c(OC)c1	8.6		18	
COc1cc(OC)c(/C=C/C(=O)c2ccc(O)cc2)c(OC)c1	106		44	

SMILES	IC50 (Leishmania donovani [1]) [µM]	IC50 (Leishmania donovani [4])	IC50 [2] [µM]	IC50 [3]
COc1ccc(C(=O)/C=C/c2ccc(C#N)cc2)c(OC)c1OC	8.6		5.4	
CCCCCCc1cc(/C=C/C(=O)c2ccc(O)cc2)c(OC)cc1O	9.7		46	
CCCCOc1ccc(C(=O)/C=C/c2cc(OC)cc(OC)c2)cc1	35		52	
COc1cc(/C=C/C(=O)c2cccc(F)c2)cc(OC)c1	5.5		9.2	
C=CCOc1ccc(C(=O)/C=C/c2cc(OC)ccc2OC)cc1	73		55	
CCCCCCOc1ccc(C(=O)/C=C/c2ccccc2)cc1	62		99	
C=CCOc1ccc(C(=O)/C=C/c2cc(OC)c(CCCCCC)c(OC)c2)cc1	19		15	
COc1ccc(C(=O)/C=C/c2cccc(F)c2)c(OC)c1OC	9.7		6.4	
C=CCOc1ccc(C(=O)/C=C/c2cc(OC)c(CCCC)c(OC)c2)cc1	90			Not Active
COc1cc(/C=C/C(=O)c2ccccc2N(C)C)cc(OC)c1	7.3		5.7	
COc1cc(O)cc(C)c1/C=C/C(=O)c1ccc(O)cc1	39		53	
O=C(/C=C/c1ccc(F)cc1)c1ccc(F)cc1	15		22	
C=CCOc1ccc(C(=O)/C=C/c2cc(OC)cc(OC)c2)cc1	27		25	
COc1ccc(/C=C/C(=O)c2ccc(O)cc2)c(OC)c1	48		71	
C=CCOc1ccccc1C(=O)/C=C/c1ccc(OC)cc1OC	5			Not Active
O=C(/C=C/c1ccc(O)cc1)c1ccc(O)cc1 [4,4'-DIHYDROXYCHALCONE]	83		59	
O=C(/C=C/c1ccccc1)c1ccccc1 [CHALCONE]	20		21	
COc1cc(/C=C/C(=O)c2ccc(O)cc2O)ccc1O [HOMOBUTEIN]	16		31	

The next lines start with results.

IC50 (Leishmania donovani [1]) [µM]	IC50 (Leishmania donovani [4])	SMILES	IC50 [2] [µM]	IC50 [3]
6.3		COc1ccc(C(=O)/C=C/c2ccc(Cl)cc2Cl)c(OC)c1OC	7.8	
27		COc1ccc(C(=O)/C=C/c2ccc(F)cc2F)c(OC)c1	12	
79		CN(C)c1ccc(/C=C/C(=O)c2ccc(O)cc2)cc1	130	
95		CCCCOc1ccc(C(=O)/C=C/c2ccc(OC)cc2OC)cc1		Not Active
	Not Active	O=C(/C=C/c1ccc(Oc2ccccc2)cc1)c1ccc(C2CCCCC2)cc1		Not Active
16		COc1cc(/C=C/C(=O)c2ccc([N+](=O)[O-])cc2)cc(OC)c1	20	
5.9		COc1ccc(C(=O)/C=C/c2ccccc2[N+](=O)[O-])c(OC)c1OC	7	
82		COc1cccc(OC)c1/C=C/C(=O)c1ccc(O)cc1	60	
30		CN(C)c1ccc(/C=C/C(=O)c2ccc(N(C)C)cc2)cc1		Not Active
	Not Active	CN(C)c1ccc(/C=C/C(=O)c2ccc([N+](=O)[O-])cc2)cc1		Not Active
26		COc1ccc(/C=C/C(=O)c2ccc(F)cc2F)c(OC)c1	74	
49		COc1cc(O)ccc1/C=C/C(=O)c1ccc(N(C)C)cc1	111	
3.8		COc1cc(/C=C/C(=O)c2ccccc2O)cc(OC)c1	8.1	
3.5		COc1cc(/C=C/C(=O)c2ccccc2F)cc(OC)c1	6	
7.8		COc1ccc(OC)c(C(=O)/C=C/c2ccc(Cl)cc2Cl)c1	5.7	
3.7		COc1cc(/C=C/C(=O)c2cccc(O)c2)cc(OC)c1	3.2	
136		CCCCCCOc1ccc(C(=O)/C=C/c2ccc(OC)cc2OC)cc1		Not Active
15		COc1ccc(/C=C/C(=O)c2ccccc2)c(OC)c1	48	
16		COc1ccc(/C=C/C(=O)c2cccc(Br)c2)c(OC)c1	37	
104		CCCCOc1ccc(C(=O)/C=C/c2c(OC)cccc2OC)cc1		
26		O=C(/C=C/c1ccc([N+](=O)[O-])cc1)c1ccc([N+](=O)[O-])cc1	51	
	Not Active	CN(C)c1ccc(C(=O)/C=C/c2ccc([N+](=O)[O-])cc2)cc1		Not Active

IC50 (Leishmania donovani [1]) [µM]	IC50 (Leishmania donovani [4])	SMILES	IC50 [2] [µM]	IC50 [3]
20		COc1ccc(C(=O)/C=C/c2cccc(N(C)C)c2)c(OC)c1OC	26	
15		O=C(/C=C/c1ccccc1)c1ccc(F)cc1	23	
9.3		COc1ccc(C(=O)/C=C/c2ccccc2O)c(OC)c1OC	9	
42		O=C(/C=C/c1ccc(Oc2ccccc2)cc1)c1ccc(F)cc1	33	
3.4		COc1cc(/C=C/C(=O)c2ccccc2[N+](=O)[O-])cc(OC)c1	3.7	
	Not Active	COc1cc(/C=C/C(=O)c2ccc(N(C)C)cc2)cc(OC)c1		Not Active
60		C=CCOc1ccc(C(=O)/C=C/c2ccc(OC)c(OC)c2)cc1	51	
26		CCCc1cc(/C=C/C(=O)c2ccc(O)cc2)c(OC)cc1O	41	
8.3		COc1cc(/C=C/C(=O)c2ccc(OC)c(OC)c2OC)cc(OC)c1	8.7	
27		O=C(/C=C/c1ccc(F)cc1)c1ccc(C2CCCCC2)cc1	74	
31		COc1cc(/C=C/C(=O)c2ccc(C3CCCCC3)cc2)cc(OC)c1	39	
17		COc1ccc(C(=O)/C=C/c2cccc([N+](=O)[O-])c2)c(OC)c1OC	36	
22		COc1c(/C=C/C(=O)c2ccc(O)cc2)ccc(O)c1C	27	
38		C=CCOc1ccc(C(=O)/C=C/c2cc(OCC=C)ccc2OCC=C)cc1	61	
23		COc1ccc(OC)c(/C=C/C(=O)c2ccc(O)cc2)c1	22	
5.8		COc1cc(/C=C/C(=O)c2cccc(N(C)C)c2)cc(OC)c1	5	
15		COc1ccc(C(=O)/C=C/c2ccccc2F)c(OC)c1OC	11	
16		O=C(/C=C/c1ccccc1)c1ccc(O)cc1 [4'-HYDROXYCHALCONE]	28	
106		COc1ccc(/C=C/C(=O)c2ccc(OC)cc2)cc1 [4,4'-DIMETHOXYCHALCONE]	112	
66		O=C(/C=C/c1ccc(O)c(O)c1)c1ccc(O)cc1O [BUTEIN]	16	
68		COc1cc(O)ccc1/C=C/C(=O)c1ccc(O)cc1 [ECHINATIN]	94	
13		C=CC(C)(C)c1cc(/C=C/C(=O)c2ccc(O)cc2)c(OC)cc1O [LICOAGROCHACONE A]	48	
